The subject of assay [1] is Escherichia coli. The experiment in a line: Antibacterial activity in vitro against Escherichia coli Vogel. In kind it is functional. The conditions noted are these: Escherichia coli; read-out: MIC. The gist of the method: (§1)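 Standard microtitration broth assay against a panel of 10 Gram-positive and Gram-negative organisms. MIC read in µg/mL and averaged over multiple experiments.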

For assay [2], the system named is Escherichia coli. In words: Antibacterial activity against Escherichia coli Vogel after oral administration in mouse. The conditions noted are these: Escherichia coli, po; read-out: PD50. In kind it is functional.
The subject of assay [3] is Escherichia coli. The experiment in a line: Antibacterial activity against Escherichia coli Vogel after subcutaneous administration in mouse. In kind it is functional. The settings on record: Escherichia coli, sc; read-out: PD50.
The next assay relates to Enterobacter cloacae. In words: Minimum inhibitory concentration in vitro against Enterobacter cloacae MA 2646. In kind it is functional. The settings on record: Enterobacter cloacae; read-out: MIC.
The next assay has as its system Enterococcus faecalis. In words: Minimum inhibitory concentration was evaluated in vitro against Enterococcus faecalis MGH-2. In kind it is functional. In short, it runs like this:
as §1

Another assay concerns Klebsiella pneumoniae. The experiment in a line: Minimum inhibitory concentration was evaluated in vitro against Klebsiella pneumoniae MGH2. In kind it is functional. The conditions noted are these: Klebsiella pneumoniae; read-out: MIC. The gist of the method: as §1
The species named for another assay is Mus musculus. In words: Compounds were evaluated for phototoxicity no-effect dose in mouse. The format is functional. The gist of the method: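 Depilated female CD-1 mice, five per dose plus controls. Animals are dosed orally and then exposed daily to UV-A (320–400 nm) for 3 h, for up to 4 days or until a definite positive response. Redness or erythema relative to controls, read 24 h after irradiation, counts as positive. Reported as the highest dose with no effect (mg/kg).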

A further assay concerns Providencia rettgeri. In words: Minimum inhibitory concentration was evaluated in vitro against Providencia rettgeri M1771. In kind it is functional. The conditions noted are these: Providencia rettgeri; read-out: MIC. In short, it runs like this:
as §1

Another assay has as its system Pseudomonas aeruginosa. The experiment in a line: Minimum inhibitory concentration was evaluated in vitro against Pseudomonas aeruginosa UI-18. The format is functional. The conditions noted are these: Pseudomonas aeruginosa; read-out: MIC. The gist of the method: as §1
The test system of assay [4] is Staphylococcus aureus. In words: Minimum inhibitory concentration was evaluated in vitro against Staphylococcus aureus H 228. The format is functional. The settings on record: Staphylococcus aureus; read-out: MIC. The gist of the method:
as §1

The subject of assay [5] is Staphylococcus aureus. In words: Minimum inhibitory concentration was evaluated in vitro against Staphylococcus aureus UC 76. The format is functional. The gist of the method:
as §1

For a further assay, the system named is Streptococcus pneumoniae. In words: Minimum inhibitory concentration was evaluated in vitro against Streptococcus pneumoniae SV-1. In kind it is functional. The gist of the method:
as §1

For assay [6], the system named is Streptococcus pyogenes. In words: Antibacterial activity measured as mouse protection against Streptococcus pyogenes C 203 after subcutaneous administration. In kind it is functional. The settings on record: for ED50: Streptococcus pyogenes, C 203, sc, read-out: PD50.
The nature of assay [7]: Clonogenic cytotoxicity against hamster V-79 cells. The format is functional, Cricetulus griseus, V79. The gist of the method: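 Chinese hamster V-79 cells grown overnight, then drug-treated for 3 h at 37 °C. Medium is replaced with fresh medium and cells are incubated 5 days to allow colony formation. IC50 (µg/mL) is the concentration inhibiting colony formation by 50% relative to control.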

In assay [8] the test system is Streptococcus pyogenes. The experiment in a line: Compounds were evaluated in vivo for antibacterial activity for mouse protection against Streptococcus pyogenes C 203 after oral administration. The format is functional. The conditions noted are these: for ED50: Streptococcus pyogenes, C 203, po, read-out: PD50.
Assay [9] concerns Streptococcus pyogenes. In words: Minimum inhibitory concentration was evaluated in vitro against Streptococcus pyogenes C 203. The format is functional. The gist of the method:
as §1

The mark [10] stands for this setting: Enterococcus faecalis, read-out: MIC.
[11] abbreviates: Staphylococcus aureus, read-out: MIC.
The mark [12] stands for this setting: Streptococcus pneumoniae, read-out: MIC.
Setting [13] is: Streptococcus pyogenes, read-out: MIC.

In brackets after ≈: the same amount, converted by molar mass.

Usually MIC stands for the lowest concentration found to suppress growth.

In the case of `CCN[C@@H](C)[C@@H]1CCN(c2nc3c(cc2F)c(=O)c(C(=O)O)cn3C2CC2)C1` (racemic), the minimum inhibitory concentration (MIC) with Escherichia coli [1] amounted to 0.1 µg/mL (≈ 0.257 µM); in the assay with Enterobacter cloacae, 0.1 µg/mL (≈ 0.257 µM); against Enterococcus faecalis, 0.05 µg/mL (≈ 0.129 µM); with Klebsiella pneumoniae it was 0.2 µg/mL (≈ 0.515 µM); in the assay with Providencia rettgeri, 0.8 µg/mL (≈ 2.06 µM); in the assay on Pseudomonas aeruginosa it was 1.6 µg/mL (≈ 4.12 µM). In addition, the minimal inhibitory concentration (MIC) is 0.1 µg/mL (≈ 0.257 µM) with Staphylococcus aureus [4], 0.025 µg/mL (≈ 0.0644 µM) against Staphylococcus aureus [5], 0.025 µg/mL (≈ 0.0644 µM) in the assay with Streptococcus pneumoniae and 0.05 µg/mL (≈ 0.129 µM) in the assay with Streptococcus pyogenes [9]. Also, the ED50 in the assay on Escherichia coli [2] worked out at 2 mg/kg; with Escherichia coli [3], 1 mg/kg. In the assay listed under Mus musculus, this compound registered a Dose of less than 30 mg/kg. Besides, the PD50 with Streptococcus pyogenes [6] and in the assay on Streptococcus pyogenes [8] was 2 mg/kg in each case. In assay [7], this compound had a Cytotoxicity of 130 µg/mL.
Consider `COc1c(N2CC[C@H]([C@@H](C)N)C2)c(F)cc2c(=O)c(C(=O)O)cn(C3CC3)c12` (racemic), for which the minimum inhibitory concentration (MIC) in the assay on Escherichia coli [1] amounted to 0.025 µg/mL (≈ 0.0642 µM); in the assay with Enterobacter cloacae, 0.05 µg/mL (≈ 0.128 µM); with Enterococcus faecalis (setting [10]), 0.006 µg/mL (≈ 0.0154 µM); in the assay on Klebsiella pneumoniae, 0.05 µg/mL (≈ 0.128 µM); in the assay on Providencia rettgeri it was 0.05 µg/mL (≈ 0.128 µM); with Pseudomonas aeruginosa, 0.4 µg/mL (≈ 1.03 µM). The minimal inhibitory concentration (MIC) stood at 0.006 µg/mL (≈ 0.0154 µM) with Staphylococcus aureus [4], 0.003 µg/mL (≈ 0.0077 µM) in the assay with Staphylococcus aureus [5] (setting [11]), 0.003 µg/mL (≈ 0.0077 µM) in the assay on Streptococcus pneumoniae (setting [12]) and 0.003 µg/mL (≈ 0.0077 µM) in the assay with Streptococcus pyogenes [9] (setting [13]). Moreover, the ED50 was 4 mg/kg in the assay on Escherichia coli [2], 1 mg/kg in the assay with Escherichia coli [3], 0.3 mg/kg with Streptococcus pyogenes [6] and 1 mg/kg in the assay with Streptococcus pyogenes [8]. The compound also showed a Dose in the assay filed under Mus musculus greater than 100 mg/kg. For the same compound, in assay [7], the Cytotoxicity was less than 7.8 µg/mL.
As for `Nc1c(F)c(N2CCC(N)C2)c(F)c2c1c(=O)c(C(=O)O)cn2C1CC1` (stereo not given), the minimum inhibitory concentration (MIC) in the assay on Escherichia coli [1] was found to be 0.006 µg/mL (≈ 0.0165 µM); in the assay with Enterobacter cloacae, 0.013 µg/mL (≈ 0.0357 µM); in the assay with Enterococcus faecalis (setting [10]) it was 0.025 µg/mL (≈ 0.0686 µM); in the assay with Klebsiella pneumoniae it was 0.006 µg/mL (≈ 0.0165 µM); in the assay with Providencia rettgeri it was 0.025 µg/mL (≈ 0.0686 µM); with Pseudomonas aeruginosa it was 0.05 µg/mL (≈ 0.137 µM). The MIC in the assay on Staphylococcus aureus [4] was determined as 0.013 µg/mL (≈ 0.0357 µM); with Staphylococcus aureus [5] (setting [11]), 0.006 µg/mL (≈ 0.0165 µM); in the assay with Streptococcus pneumoniae (setting [12]) it was 0.006 µg/mL (≈ 0.0165 µM); in the assay on Streptococcus pyogenes [9] (setting [13]), 0.025 µg/mL (≈ 0.0686 µM). Moreover, the ED50 came out at 1 mg/kg with Escherichia coli [2], 0.3 mg/kg in the assay with Escherichia coli [3], 8 mg/kg in the assay with Streptococcus pyogenes [6] and 28 mg/kg in the assay with Streptococcus pyogenes [8]. The same compound showed a Dose in the assay filed under Mus musculus of 55 mg/kg. In [7], this compound displayed a Cytotoxicity of 15 µg/mL.
On to `NC1CCN(c2nc3c(cc2F)c(=O)c(C(=O)O)cn3-c2ccc(F)cc2F)C1` (stereo not given) [TOSUFLOXACIN], for which the MIC stood at 0.025 µg/mL (≈ 0.0618 µM) in the assay on Escherichia coli [1]; 0.025 µg/mL (≈ 0.0618 µM) in the assay with Enterobacter cloacae; 0.1 µg/mL (≈ 0.247 µM) with Enterococcus faecalis (setting [10]); 0.1 µg/mL (≈ 0.247 µM) with Klebsiella pneumoniae; 0.1 µg/mL (≈ 0.247 µM) with Providencia rettgeri; 0.4 µg/mL (≈ 0.989 µM) in the assay with Pseudomonas aeruginosa. For the same compound, the minimum inhibitory concentration (MIC) in the assay with Staphylococcus aureus [4] was found to be 0.05 µg/mL (≈ 0.124 µM); with Staphylococcus aureus [5] (setting [11]), 0.013 µg/mL (≈ 0.0322 µM); with Streptococcus pneumoniae (setting [12]), 0.05 µg/mL (≈ 0.124 µM); in the assay with Streptococcus pyogenes [9] (setting [13]), 0.05 µg/mL (≈ 0.124 µM). Further, the ED50 with Escherichia coli [2] came to 0.5 mg/kg; with Escherichia coli [3], 0.2 mg/kg; in the assay with Streptococcus pyogenes [6] it was 3 mg/kg; in the assay on Streptococcus pyogenes [8], 5 mg/kg. Further, the Dose in the assay listed under Mus musculus is greater than 100 mg/kg. For the same compound, in assay [7], the Cytotoxicity amounted to 120 µg/mL.
For the compound `CNCC1CCN(c2c(F)c(N)c3c(=O)c(C(=O)O)cn(C4CC4)c3c2F)C1` (stereo not given), the minimal inhibitory concentration (MIC) in the assay with Escherichia coli [1] amounted to 0.025 µg/mL (≈ 0.0637 µM); in the assay on Enterobacter cloacae it was 0.05 µg/mL (≈ 0.127 µM); in the assay on Enterococcus faecalis (setting [10]), 0.025 µg/mL (≈ 0.0637 µM); in the assay with Klebsiella pneumoniae, 0.05 µg/mL (≈ 0.127 µM); in the assay on Providencia rettgeri it was 0.2 µg/mL (≈ 0.51 µM); in the assay with Pseudomonas aeruginosa, 0.4 µg/mL (≈ 1.02 µM). The minimal inhibitory concentration (MIC) with Staphylococcus aureus [4] is 0.013 µg/mL (≈ 0.0331 µM); in the assay on Staphylococcus aureus [5] (setting [11]) it was 0.006 µg/mL (≈ 0.0153 µM); in the assay on Streptococcus pneumoniae (setting [12]), 0.003 µg/mL (≈ 0.00765 µM); in the assay on Streptococcus pyogenes [9] (setting [13]), 0.003 µg/mL (≈ 0.00765 µM). The ED50 was found to be 8 mg/kg with Escherichia coli [2] and 1 mg/kg with Escherichia coli [3]. For the same compound, the Dose in the assay filed under Mus musculus is greater than 100 mg/kg. This compound also registered a Cytotoxicity in [7] of 7.8 µg/mL.
As to `CN[C@H](C)[C@@H]1CCN(c2c(F)c(N)c3c(=O)c(C(=O)O)cn(C4CC4)c3c2F)C1`, the minimum inhibitory concentration (MIC) in the assay with Escherichia coli [1] was 0.05 µg/mL (≈ 0.123 µM); in the assay on Enterobacter cloacae, 0.05 µg/mL (≈ 0.123 µM); with Enterococcus faecalis (setting [10]), 0.013 µg/mL (≈ 0.032 µM); in the assay with Klebsiella pneumoniae, 0.1 µg/mL (≈ 0.246 µM); with Providencia rettgeri, 0.2 µg/mL (≈ 0.492 µM); with Pseudomonas aeruginosa, 0.8 µg/mL (≈ 1.97 µM). Also, the minimal inhibitory concentration (MIC) with Staphylococcus aureus [4] came out at 0.006 µg/mL (≈ 0.0148 µM); in the assay on Staphylococcus aureus [5] (setting [11]), 0.003 µg/mL (≈ 0.00738 µM); in the assay on Streptococcus pneumoniae (setting [12]), 0.006 µg/mL (≈ 0.0148 µM); in the assay on Streptococcus pyogenes [9] (setting [13]), 0.006 µg/mL (≈ 0.0148 µM). The same compound showed a Dose in the assay listed under Mus musculus of less than 30 mg/kg. Also, the Cytotoxicity in assay [7] was found to be 24 µg/mL.

Values taken from ChEMBL document CHEMBL1126988, “Quinolone antibacterials containing the new 7-[3-(1-aminoethyl)-1- pyrrolidinyl] side chain: the effects of the 1-aminoethyl moiety and its stereochemical configurations on potency and in vivo efficacy” (J Med Chem, 1993).
